{"source": "ChEMBL document CHEMBL1142193", "about": "“Dual targeting of GyrB and ParE by a novel aminobenzimidazole class of antibacterial compounds” (2007)", "type_in_all_cases": "functional", "key": {"Staphylococcus aureus [1]": {"system": "Staphylococcus aureus", "experiment": "Antibacterial activity against Staphylococcus aureus ATCC 29213 without plasmid"}, "Staphylococcus aureus [2]": {"system": "Staphylococcus aureus", "experiment": "Inhibition of protein synthesis in Staphylococcus aureus ATCC 29213 assessed as [3H]aminoacid incorporation"}, "Enterococcus faecalis [3]": {"system": "Enterococcus faecalis", "experiment": "Antibacterial activity against Enterococcus faecalis ATCC 29212 with GyrB T167A and ParE T169A mutation after 18 to 20 hrs", "how_it_was_run": "(§1)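 MICs followed CLSI guidelines. Strains were grown overnight at 35°C on solid medium. Inocula were prepared with a Prompt system. Compounds were serially diluted twofold in 100% DMSO at 200x and diluted 1:200 into medium, for a final 0.5% DMSO. Plates were incubated at 35°C for 18 to 20 h and read visually. A twofold MIC variation was taken as assay error.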"}, "Streptococcus pneumoniae [4]": {"system": "Streptococcus pneumoniae", "experiment": "Antibacterial activity against Streptococcus pneumoniae ATCC BAA-255 with GyrB T172A and ParE T172A mutation after 18 to 20 hrs", "how_it_was_run": "as §1"}, "Streptococcus pneumoniae [5]": {"system": "Streptococcus pneumoniae", "experiment": "Antibacterial activity against novobiocin-resistant Streptococcus pneumoniae ATCC BAA-255 with GyrB S127L mutation after 18 to 20 hrs", "how_it_was_run": "as §1"}, "Staphylococcus aureus [6]": {"system": "Staphylococcus aureus", "experiment": "Antibacterial activity against Staphylococcus aureus ATCC 29213 carrying plasmid expressing GyrB R144I mutant"}, "Staphylococcus aureus [7]": {"system": "Staphylococcus aureus", "experiment": "Antibacterial activity against Staphylococcus aureus ATCC 29213 with GyrB T173N and GrlB T166A mutation after 18 to 20 hrs", "how_it_was_run": "as §1"}, "Staphylococcus aureus [8]": {"system": "Staphylococcus aureus", "experiment": "Antibacterial activity against Staphylococcus aureus ATCC 29213 with GyrB R144I mutation without plasmid"}, "Staphylococcus aureus [9]": {"system": "Staphylococcus aureus", "experiment": "Antibacterial activity against Staphylococcus aureus ATCC 29213 after 18 to 20 hrs", "how_it_was_run": "as §1"}, "Staphylococcus aureus [10]": {"system": "Staphylococcus aureus", "experiment": "Inhibition of RNA synthesis in Staphylococcus aureus ATCC 29213 assessed as [3H]uridine incorporation", "how_it_was_run": "(§2)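 Log-phase cells exposed in duplicate to compound at 5x MIC; labelled-precursor uptake measured over 15 min, stopped with 10% trichloroacetic acid. Incorporation expressed as percent of untreated control (taken as 100%).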"}, "Enterococcus faecalis [11]": {"system": "Enterococcus faecalis", "experiment": "Antibacterial activity against Enterococcus faecalis ATCC 29212 with GyrB T167I and ParE T169A mutation after 18 to 20 hrs", "how_it_was_run": "as §1"}, "Enterococcus faecalis [12]": {"system": "Enterococcus faecalis", "experiment": "Antibacterial activity against Enterococcus faecalis ATCC 29212 with ParE T169A mutation after 18 to 20 hrs", "how_it_was_run": "as §1"}, "Streptococcus pneumoniae [13]": {"system": "Streptococcus pneumoniae", "experiment": "Antibacterial activity against Streptococcus pneumoniae ATCC BAA-255 with ParE T172A mutation after 18 to 20 hrs", "how_it_was_run": "as §1"}, "Enterococcus faecalis [14]": {"system": "Enterococcus faecalis", "experiment": "Antibacterial activity against Enterococcus faecalis ATCC 29212 after 18 to 20 hrs", "how_it_was_run": "as §1"}, "Staphylococcus aureus [15]": {"system": "Staphylococcus aureus", "experiment": "Antibacterial activity against Staphylococcus aureus ATCC 29213 with GyrB T173I and GrlB T166A mutation after 18 to 20 hrs", "how_it_was_run": "as §1"}, "Haemophilus influenzae [16]": {"system": "Haemophilus influenzae", "experiment": "Antibacterial activity against novobiocin-resistant Haemophilus influenzae ATCC 51907 with GyrB R140C mutation after 18 to 20 hrs", "how_it_was_run": "as §1"}, "Staphylococcus aureus [17]": {"system": "Staphylococcus aureus", "experiment": "Antibacterial activity against Staphylococcus aureus ATCC 29213 carrying plasmid expressing wild type GyrB"}, "Staphylococcus aureus [18]": {"system": "Staphylococcus aureus", "experiment": "Antibacterial activity against Staphylococcus aureus ATCC 29213 with GyrB T173I mutation without plasmid"}, "Staphylococcus aureus [19]": {"system": "Staphylococcus aureus", "experiment": "Antibacterial activity against Staphylococcus aureus ATCC 29213 carrying plasmid expressing GyrB T173N mutant"}, "Staphylococcus aureus [20]": {"system": "Staphylococcus aureus", "experiment": "Inhibition of DNA synthesis in Staphylococcus aureus ATCC 29213 assessed as [3H]thymidine incorporation", "how_it_was_run": "as §2"}, "Haemophilus influenzae [21]": {"system": "Haemophilus influenzae", "experiment": "Antibacterial activity against novobiocin-resistant Haemophilus influenzae ATCC 51907 with GyrB R140H mutation after 18 to 20 hrs", "how_it_was_run": "as §1"}, "Haemophilus influenzae [22]": {"system": "Haemophilus influenzae", "experiment": "Antibacterial activity against Haemophilus influenzae ATCC 51907 after 18 to 20 hrs", "how_it_was_run": "as §1"}, "Staphylococcus aureus [23]": {"system": "Staphylococcus aureus", "experiment": "Antibacterial activity against Staphylococcus aureus ATCC 29213 with GyrB T173N mutation after 18 to 20 hrs", "how_it_was_run": "as §1"}, "Enterococcus faecalis [24]": {"system": "Enterococcus faecalis", "experiment": "Antibacterial activity against Enterococcus faecalis ATCC 29212 with GyrB T167A mutation after 18 to 20 hrs", "how_it_was_run": "as §1"}, "Haemophilus influenzae [25]": {"system": "Haemophilus influenzae", "experiment": "Antibacterial activity against Haemophilus influenzae ATCC 51907 with GyrB T169I mutation after 18 to 20 hrs", "how_it_was_run": "as §1"}, "Staphylococcus aureus [26]": {"system": "Staphylococcus aureus", "experiment": "Antibacterial activity against Staphylococcus aureus ATCC 29213 with GyrB T173N mutation without plasmid"}, "Enterococcus faecalis [27]": {"system": "Enterococcus faecalis", "experiment": "Antibacterial activity against Enterococcus faecalis ATCC 29212 with GyrB T167I mutation after 18 to 20 hrs", "how_it_was_run": "as §1"}, "Staphylococcus aureus [28]": {"system": "Staphylococcus aureus", "experiment": "Antibacterial activity against Staphylococcus aureus ATCC 29213 carrying plasmid expressing GyrB T173I mutant"}, "Staphylococcus aureus [29]": {"system": "Staphylococcus aureus", "experiment": "Antibacterial activity against novobiocin-resistant Staphylococcus aureus ATCC 29213 with GyrB R144I mutation after 18 to 20 hrs", "how_it_was_run": "as §1"}, "Staphylococcus aureus [30]": {"system": "Staphylococcus aureus", "experiment": "Antibacterial activity against Staphylococcus aureus ATCC 29213 with GyrB T173I mutation after 18 to 20 hrs", "how_it_was_run": "as §1"}, "Haemophilus influenzae [31]": {"system": "Haemophilus influenzae", "experiment": "Antibacterial activity against novobiocin-resistant Haemophilus influenzae ATCC 51907 with GyrB R140L mutation after 18 to 20 hrs", "how_it_was_run": "as §1"}}, "note": "Active and inactive are the calls of the source. No cut-off for these calls is given here.", "data": [{"smiles": "O=C(O)c1cn(C2CC2)c2cc(N3CCNCC3)c(F)cc2c1=O", "note": "[CIPROFLOXACIN]", "values": [{"measurement": "MIC", "setting": "Staphylococcus aureus [1]", "value": 0.25, "unit": "µg/mL"}, {"measurement": "Activity", "setting": "Staphylococcus aureus [2]", "value": "inactive"}, {"measurement": "MIC", "setting": "Enterococcus faecalis [3]", "value": 0.5, "unit": "µg/mL"}, {"measurement": "MIC", "setting": "Streptococcus pneumoniae [4]", "value": 0.25, "unit": "µg/mL"}, {"measurement": "MIC", "setting": "Streptococcus pneumoniae [5]", "value": 0.25, "unit": "µg/mL"}, {"measurement": "MIC", "setting": "Staphylococcus aureus [6]", "value": 0.25, "unit": "µg/mL"}, {"measurement": "MIC", "setting": "Staphylococcus aureus [7]", "value": 0.25, "unit": "µg/mL"}, {"measurement": "MIC", "setting": "Staphylococcus aureus [8]", "value": 0.25, "unit": "µg/mL"}, {"measurement": "MIC", "setting": "Staphylococcus aureus [9]", "value": 0.25, "unit": "µg/mL"}, {"measurement": "Activity", "setting": "Staphylococcus aureus [10]", "value": "inactive"}, {"measurement": "MIC", "setting": "Enterococcus faecalis [11]", "value": 0.5, "unit": "µg/mL"}, {"measurement": "MIC", "setting": "Enterococcus faecalis [12]", "value": 1, "unit": "µg/mL"}, {"measurement": "MIC", "setting": "Streptococcus pneumoniae [13]", "value": 0.25, "unit": "µg/mL"}, {"measurement": "MIC", "setting": "Enterococcus faecalis [14]", "value": 1, "unit": "µg/mL"}, {"measurement": "MIC", "setting": "Staphylococcus aureus [15]", "value": 0.25, "unit": "µg/mL"}, {"measurement": "MIC", "setting": "Haemophilus influenzae [16]", "value": 0.004, "unit": "µg/mL"}, {"measurement": "MIC", "setting": "Staphylococcus aureus [17]", "value": 0.25, "unit": "µg/mL"}, {"measurement": "MIC", "setting": "Staphylococcus aureus [18]", "value": 0.25, "unit": "µg/mL"}, {"measurement": "MIC", "setting": "Staphylococcus aureus [19]", "value": 0.25, "unit": "µg/mL"}, {"measurement": "Activity", "setting": "Staphylococcus aureus [20]", "value": "Active"}, {"measurement": "MIC", "setting": "Haemophilus influenzae [21]", "value": 0.004, "unit": "µg/mL"}, {"measurement": "MIC", "setting": "Haemophilus influenzae [22]", "value": 0.004, "unit": "µg/mL"}, {"measurement": "MIC", "setting": "Staphylococcus aureus [23]", "value": 0.25, "unit": "µg/mL"}, {"measurement": "MIC", "setting": "Enterococcus faecalis [24]", "value": 0.5, "unit": "µg/mL"}, {"measurement": "MIC", "setting": "Haemophilus influenzae [25]", "value": 0.004, "unit": "µg/mL"}, {"measurement": "MIC", "setting": "Staphylococcus aureus [26]", "value": 0.25, "unit": "µg/mL"}, {"measurement": "MIC", "setting": "Enterococcus faecalis [27]", "value": 1, "unit": "µg/mL"}, {"measurement": "MIC", "setting": "Staphylococcus aureus [28]", "value": 0.25, "unit": "µg/mL"}, {"measurement": "MIC", "setting": "Staphylococcus aureus [29]", "value": 0.25, "unit": "µg/mL"}, {"measurement": "MIC", "setting": "Staphylococcus aureus [30]", "value": 0.25, "unit": "µg/mL"}, {"measurement": "MIC", "setting": "Haemophilus influenzae [31]", "value": 0.004, "unit": "µg/mL"}]}]}
